An excerpt weighted towards active compounds, which were near 1.1% of everything screened.
PMI activator: increases human mannose-6-phosphate isomerase activity | P34949 | purified human PMI, coupled resazurin fluorescence, 20 min; stronger effect = higher value; 1 = vehicle control, 0 substrate-free wells | activation factor at 20 µM | 190,000 compounds, 0.005% hits;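 active = activation factor of 2 or more at 20 µM, relative to plate controls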
Target sequence (P34949 whole entry, looked up): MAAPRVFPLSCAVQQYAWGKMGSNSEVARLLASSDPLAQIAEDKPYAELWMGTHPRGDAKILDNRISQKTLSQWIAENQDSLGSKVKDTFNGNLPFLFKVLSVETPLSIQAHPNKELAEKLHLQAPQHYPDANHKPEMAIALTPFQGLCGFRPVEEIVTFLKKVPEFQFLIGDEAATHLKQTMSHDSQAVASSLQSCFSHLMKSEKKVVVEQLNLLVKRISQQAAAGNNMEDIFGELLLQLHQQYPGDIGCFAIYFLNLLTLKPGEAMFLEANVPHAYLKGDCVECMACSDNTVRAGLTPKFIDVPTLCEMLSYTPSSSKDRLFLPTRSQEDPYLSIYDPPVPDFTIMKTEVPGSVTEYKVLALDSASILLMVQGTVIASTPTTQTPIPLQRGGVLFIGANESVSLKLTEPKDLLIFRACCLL
G6PDH CS: inhibits Leuconostoc G6PDH, flagging false hits in G6PDH-based assays | inhibition, % at 5 µM | AID 1020 | Purified L. mesenteroides G6PDH, diaphorase/resazurin coupled fluorescence, 45 min | 200,000 compounds, 0.12% hits; in the data active = inhibition above about 50%
PMI act hi M6P: increases human PMI activity with near-saturating mannose 6-phosphate. coupled PMI enzyme assay, resazurin fluorescence, 20 min; stronger effect = higher value; 1 = untreated enzyme, 0 = substrate-free blank. activation factor at 20 µM. 190,000 compounds, 0.34% hits. AID 1216;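 active = activation factor of 2 or more at 20 µM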
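Test system: human PMI in coupled enzyme assay; Input: PMI at 15 ng/mL final; Medium: HEPES buffer, pH 7.4; Schedule: 20 min incubation at room temperature; Technique: resorufin fluorescence at Ex 544/Em 590 nm; Compound: 20 µM single dose; Probe or stimulus: Near-saturating mannose-6-phosphate, 1.0 mM.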
Diaphorase inh: inhibits diaphorase or chemically oxidizes, flagging diaphorase assay artifacts. diaphorase resazurin-to-resorufin fluorescence, NADH, 16 min; bacterial (C. kluyveri) enzyme, not human. inhibition, % at 20 µM. 190,000 compounds, 0.69% hits;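 active = primary screen inhibition at 20 µM above a set limit, cut at about 50% in these data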;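 note: plate controls were DMSO with full reaction for no effect and wells lacking NADH for full effect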
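Assay system: diaphorase enzyme from Clostridium kluyveri; Input: enzyme working solution with 0.14 U/mL diaphorase; Timing: 16 min at room temperature; Technique: resorufin fluorescence, excitation 544 nm, emission 590 nm; Benchmarks: positive control minus NADH, DMSO neutral control.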
Diaphorase act: activates diaphorase or chemically reduces, flagging diaphorase assay artifacts; 190,000 compounds, 0.005% hits; Diaphorase/resazurin coupled assay, resorufin fluorescence, 16 min; stronger effect = higher value; 1 = vehicle wells, 0 = NADH-free wells; AID 1229; activation factor at 20 µM;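 active = diaphorase activity raised at least twofold by the compound at 20 µM; inactive = activation factor below 2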
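System – purified diaphorase enzyme from Clostridium kluyveri · Input – enzyme 0.07 U/mL final · Also added – final NADH 0.114 mM, resazurin 0.1 mM · Measured by – fluorescence of resorufin, 544 nm excitation, 590 nm emission · Timing – 16 min enzyme reaction, ambient temperature · Measure – resorufin increase flagging diaphorase activators or reducers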
* = called active by the depositor.

How did CC(C)(C)C1CCC(=NNC(=S)NCc2ccccc2)CC1 (stereo unspecified) do in these assays?
PMI activator: 1.8; G6PDH CS: 7; PMI act hi M6P: 2*; Diaphorase inh: 1; Diaphorase act: 1

What do the screens show for `COc1ccc(NC(=O)C(=O)NCCN2CCN(C(=O)c3ccco3)CC2)cc1`?
PMI activator: 1; G6PDH CS: -6; PMI act hi M6P: 1; Diaphorase inh: 8; Diaphorase act: 0.9

How did Cc1cc(C)c2ccc(=S)[nH]c2n1 do in these assays?
PMI activator: 1.7; G6PDH CS: 1; PMI act hi M6P: 2.5*; Diaphorase inh: 7; Diaphorase act: 0.9

What do the screens show for `COc1ccccc1Oc1ccc(Oc2ccccc2OC)cc1`?
PMI activator: 0.9; G6PDH CS: 6; PMI act hi M6P: 1; Diaphorase inh: 9; Diaphorase act: 0.9

What do the screens show for `Cc1ccc(N(C(=O)Cn2nnc3ccccc32)C(C(=O)NC2CCCCC2)c2cn(C)nc2C)cc1` (stereo unspecified)?
PMI activator: 1; G6PDH CS: 5; PMI act hi M6P: 1.1; Diaphorase inh: -8; Diaphorase act: 1.1

Results for COc1ccc(CNC(=O)C/C(C)=N/NC(=O)COc2ccccc2)cc1 ?
PMI activator: 1; G6PDH CS: 12; PMI act hi M6P: 0.9; Diaphorase inh: 12; Diaphorase act: 0.9

How did O=C(NNc1ccc(C2CCCCC2)cc1)C(O)(c1ccccc1)c1cccs1 (stereo unspecified) do in these assays?
PMI activator: 1.2; G6PDH CS: 3; PMI act hi M6P: 2.1*; Diaphorase inh: 14; Diaphorase act: 0.9

Results for COc1ccc(CCNC(=O)CSc2nc3[nH]ncc3c(=O)n2-c2ccc(Cl)cc2Cl)cc1OC ?
PMI activator: 1; G6PDH CS: 2; PMI act hi M6P: 1; Diaphorase inh: 73*; Diaphorase act: 0.3

Results for Cc1ccccc1NC(=O)c1sc(NC(=O)COc2ccccc2)c(C#N)c1C ?
PMI activator: 0.9; G6PDH CS: -23; PMI act hi M6P: 1; Diaphorase inh: 7; Diaphorase act: 0.9

Results for O=[N+]([O-])c1cc2c(cc1/C=N/n1c(-c3ccccc3)n[nH]c1=S)OCO2 ?
PMI activator: 1; G6PDH CS: -3; PMI act hi M6P: 1; Diaphorase inh: 55*; Diaphorase act: 0.4

Results for Cc1cccc(-n2nc(C)c3c(C(=O)O)cc(-c4cccs4)nc32)c1 ?
PMI activator: 1; G6PDH CS: 5; PMI act hi M6P: 1; Diaphorase inh: 52*; Diaphorase act: 0.5

How did CC1CCN(CCCn2c(=S)[nH]c3c(sc4ccccc43)c2=O)CC1 do in these assays?
PMI activator: 1.3; G6PDH CS: -1; PMI act hi M6P: 1.2; Diaphorase inh: 58*; Diaphorase act: 0.4

Results for COc1cc(/C=C2/C(=O)c3cccc([N+](=O)[O-])c3C2=O)c(Br)cc1O ?
PMI activator: 0.9; G6PDH CS: -3; PMI act hi M6P: 0.6; Diaphorase inh: 50*; Diaphorase act: 0.5

How did COC(=O)c1cccc(Cn2c(Cl)c(/C=N/Nc3ccccc3C)sc2=O)c1 do in these assays?
PMI activator: 1.5; G6PDH CS: -5; PMI act hi M6P: 2.5*; Diaphorase inh: 17; Diaphorase act: 0.8

What do the screens show for `O=C(CNC(=S)N(Cc1ccccc1)Cc1ccccc1F)NCCc1ccc(Cl)cc1`?
PMI activator: 0.9; G6PDH CS: 1; PMI act hi M6P: 1; Diaphorase inh: 20; Diaphorase act: 0.8

Results for CC(Nc1cccc2ccccc12)C(=O)N/N=C/c1ccc([N+](=O)[O-])cc1 (stereo unspecified) ?
PMI activator: 0.8; G6PDH CS: -1; PMI act hi M6P: 0.6; Diaphorase inh: 17; Diaphorase act: 0.8

What do the screens show for `C#CC1(NC(=O)NCCCC)CCCCC1`?
PMI activator: 1; G6PDH CS: 4; PMI act hi M6P: 1; Diaphorase inh: -11; Diaphorase act: 1.1

Results for Oc1ccccc1C1CC(c2cccs2)=NC(c2cccc(Br)c2)N1 (stereo unspecified) ?
PMI activator: 0.7; G6PDH CS: 3; PMI act hi M6P: 0.9; Diaphorase inh: 14; Diaphorase act: 0.9

What do the screens show for `COc1ccc2nc3cccc(OC)c3nc2c1`?
PMI activator: 1.2; G6PDH CS: 51*; PMI act hi M6P: 0.9; Diaphorase inh: 23; Diaphorase act: 0.8

What do the screens show for `O=C(NNc1ccc([N+](=O)[O-])cc1)c1ccccc1F`?
PMI activator: 1.7; G6PDH CS: 6; PMI act hi M6P: 2.3*; Diaphorase inh: -5; Diaphorase act: 1

What do the screens show for `Oc1ccc(C2=Nn3c(nnc3-c3ccco3)SC2)cc1O`?
PMI activator: 0.4; G6PDH CS: 19; PMI act hi M6P: 0.4; Diaphorase inh: 70*; Diaphorase act: 0.3

What do the screens show for `O=[N+]([O-])c1ccccc1/C=C/C=N/n1c(-c2ccco2)n[nH]c1=S`?
PMI activator: 0.9; G6PDH CS: 1; PMI act hi M6P: 0.9; Diaphorase inh: 81*; Diaphorase act: 0.2

Results for CC(C)(C)N1NC2(CCCCC2)NC1=S ?
PMI activator: 1.5; G6PDH CS: 10; PMI act hi M6P: 2.1*; Diaphorase inh: 14; Diaphorase act: 0.9

What do the screens show for `O=C(c1ccc(Cl)cc1)c1c[nH]c(C(=O)NNc2ccccc2)c1`?
PMI activator: 1.7; G6PDH CS: -2; PMI act hi M6P: 2.1*; Diaphorase inh: 15; Diaphorase act: 0.9

How did S=c1[nH]c(-c2ccccc2)cn1/N=C/c1ccccc1Br do in these assays?
PMI activator: 0.9; G6PDH CS: -6; PMI act hi M6P: 1; Diaphorase inh: 46; Diaphorase act: 0.5

What do the screens show for `Cc1nccn1-c1ccc(C=O)cc1`?
PMI activator: 1; G6PDH CS: 2; PMI act hi M6P: 1; Diaphorase inh: 9; Diaphorase act: 0.9

Results for CCN(CC)S(=O)(=O)c1cc(NC(=O)CSc2nc3c(cc2C#N)C(=O)CC(C)(C)C3)ccc1C ?
PMI activator: 1.1; G6PDH CS: 0; PMI act hi M6P: 1; Diaphorase inh: 14; Diaphorase act: 0.9

Results for O=C1S/C(=C\c2ccc(O)c([N+](=O)[O-])c2)C(=O)N1c1ccccc1Cl ?
PMI activator: 1.1; G6PDH CS: 10; PMI act hi M6P: 1; Diaphorase inh: -6; Diaphorase act: 1.1

What do the screens show for `COc1ccccc1N1CCN(C(=O)c2ccc3[nH]c4c(c3c2)CC(C)CC4)CC1` (stereo unspecified)?
PMI activator: 1; G6PDH CS: 11; PMI act hi M6P: 1; Diaphorase inh: 12; Diaphorase act: 0.9

Results for O=C(COC(=O)C1CC2C=CC1C2)NCc1ccccc1Cl (stereo unspecified) ?
PMI activator: 1.1; G6PDH CS: 2; PMI act hi M6P: 1; Diaphorase inh: 6; Diaphorase act: 0.9
